Assay results from ChEMBL document CHEMBL3994650, “New 1,4-dihydro[1,8]naphthyridine derivatives as DNA gyrase inhibitors” (Bioorg Med Chem Lett, 2017).
≈ marks a conversion by molar mass, not a printed value. Calls of active or inactive are those of the source. The rule behind the calls is not given here.

What was measured:
[1] = system: Enterococcus faecalis; assay: Antibacterial activity against Enterococcus faecalis ATCC 51299 incubated after 24 hrs by resazurin dye based broth microdilution assay; format: functional; conditions: ATCC 51299, 24 h
[2] = system: Salmonella typhimurium; assay: Mutagenicity in Salmonella typhimurium TA98 assessed as increase in revertant colonies at 0.3125 mg/ml in presence of Sprague-Dawley rat liver S9 fraction by Ames test relative to basal level; format: toxicity; conditions: salmonella enterica subsp. enterica serovar typhimurium
Outline: (§1)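 Ames microplate format assay with strains TA98 and TA100, run with and without S9. Positive wells were counted per condition. The run was valid if positive controls gave more than 25 positive wells and negative controls fewer than 8.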

[3] = system: Salmonella typhimurium; assay: Mutagenicity in Salmonella typhimurium TA100 assessed as increase in revertant colonies at 2.5 mg/ml in absence of Sprague-Dawley rat liver S9 fraction by Ames test relative to basal level; format: toxicity; conditions: salmonella enterica subsp. enterica serovar typhimurium; outline: as §1
[4] = system: Salmonella typhimurium; assay: Mutagenicity in Salmonella typhimurium TA100 assessed as increase in revertant colonies at 1.25 mg/ml in absence of Sprague-Dawley rat liver S9 fraction by Ames test relative to basal level; format: toxicity; conditions: salmonella enterica subsp. enterica serovar typhimurium; outline: as §1
[5] = system: Salmonella typhimurium; assay: Mutagenicity in Salmonella typhimurium TA100 assessed as increase in revertant colonies at 0.3125 mg/ml in absence of Sprague-Dawley rat liver S9 fraction by Ames test relative to basal level; format: toxicity; conditions: salmonella enterica subsp. enterica serovar typhimurium; outline: as §1
[6] = system: Salmonella typhimurium; assay: Mutagenicity in Salmonella typhimurium TA100 assessed as increase in revertant colonies at 1.25 mg/ml in presence of Sprague-Dawley rat liver S9 fraction by Ames test relative to basal level; format: toxicity; conditions: salmonella enterica subsp. enterica serovar typhimurium; outline: as §1
[7] = system: Salmonella typhimurium; assay: Mutagenicity in Salmonella typhimurium TA98 assessed as increase in revertant colonies at 2.5 mg/ml in presence of Sprague-Dawley rat liver S9 fraction by Ames test relative to basal level; format: toxicity; conditions: salmonella enterica subsp. enterica serovar typhimurium; outline: as §1
[8] = system: Salmonella typhimurium; assay: Mutagenicity in Salmonella typhimurium TA98 assessed as increase in revertant colonies at 1.25 mg/ml in presence of Sprague-Dawley rat liver S9 fraction by Ames test relative to basal level; format: toxicity; conditions: salmonella enterica subsp. enterica serovar typhimurium; outline: as §1
[9] = system: Klebsiella pneumoniae; assay: Antibacterial activity against Klebsiella pneumoniae ATCC 700603 incubated after 24 hrs by resazurin dye based broth microdilution assay; format: functional; conditions: Klebsiella pneumoniae, 700603, 24 h
[10] = system: Escherichia coli; assay: Antibacterial activity against Escherichia coli ATCC 35218 incubated after 24 hrs by resazurin dye based broth microdilution assay; format: functional; conditions: ATCC 35218, 24 h
[11] = system: Escherichia coli; assay: Antibacterial activity against Escherichia coli ATCC 25922 incubated after 24 hrs by resazurin dye based broth microdilution assay; format: functional; conditions: ATCC 25922, 24 h
[12] = system: Salmonella typhimurium; assay: Mutagenicity in Salmonella typhimurium TA100 assessed as increase in revertant colonies at 0.625 mg/ml in presence of Sprague-Dawley rat liver S9 fraction by Ames test relative to basal level; format: toxicity; conditions: salmonella enterica subsp. enterica serovar typhimurium; outline: as §1
[13] = system: Listeria monocytogenes; assay: Antibacterial activity against Listeria monocytogenes ATCC 7644 incubated after 24 hrs by resazurin dye based broth microdilution assay; format: functional; conditions: ATCC 7644, 24 h
[14] = system: Salmonella typhimurium; assay: Mutagenicity in Salmonella typhimurium TA98 assessed as increase in revertant colonies at 0.625 mg/ml in presence of Sprague-Dawley rat liver S9 fraction by Ames test relative to basal level; format: toxicity; conditions: salmonella enterica subsp. enterica serovar typhimurium; outline: as §1
[15] = system: Salmonella typhimurium; assay: Mutagenicity in Salmonella typhimurium TA98 assessed as increase in revertant colonies at 5 mg/ml in absence of Sprague-Dawley rat liver S9 fraction by Ames test relative to basal level; format: toxicity; conditions: salmonella enterica subsp. enterica serovar typhimurium; outline: as §1
[16] = system: Staphylococcus aureus; assay: Antibacterial activity against Staphylococcus aureus ATCC 25923 assessed as decrease in ATP level at […] ug/ml after 24 hrs by BacTiter-Glo reagent based bioluminescence assay; format: functional
[17] = system: Staphylococcus aureus; assay: Antibacterial activity against Staphylococcus aureus ATCC 25923 incubated after 24 hrs by resazurin dye based broth microdilution assay; format: functional; conditions: ATCC 25923, 24 h
[18] = system: Salmonella typhimurium; assay: Mutagenicity in Salmonella typhimurium TA98 assessed as increase in revertant colonies at 2.5 mg/ml in absence of Sprague-Dawley rat liver S9 fraction by Ames test relative to basal level; format: toxicity; conditions: salmonella enterica subsp. enterica serovar typhimurium; outline: as §1
[19] = system: Salmonella typhimurium; assay: Mutagenicity in Salmonella typhimurium TA100 assessed as increase in revertant colonies at 2.5 mg/ml in presence of Sprague-Dawley rat liver S9 fraction by Ames test relative to basal level; format: toxicity; conditions: salmonella enterica subsp. enterica serovar typhimurium; outline: as §1
[20] = Selectivity index, ratio of IC50 for mouse NIH/3T3 cells to MIC90 for Pseudomonas aeruginosa ATCC 27853; format: toxicity; conditions: read-out: Selectivity Index
[21] = system: Escherichia coli ATCC 25922; assay: Inhibition of Escherichia coli DNA gyrase assessed as inhibition of enzyme-mediated supercoiling of relaxed pHOT1 DNA substrate after 30 mins by gel electrophoresis method
Outline: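 E. coli DNA gyrase (1 U) was incubated with relaxed pHOT1 DNA substrate (0.25 µg) for 30 min at 37 °C. Compounds were tested at 15.6, 7.8, 3.9 and 1.95 µg/L. Controls were supercoiled DNA, relaxed DNA, relaxed DNA plus gyrase, and 1% DMSO. Supercoiling was read by agarose gel electrophoresis.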

[22] = Selectivity index, ratio of IC50 for mouse NIH/3T3 cells to MIC90 for Klebsiella pneumoniae ATCC 700603; format: toxicity; conditions: read-out: Selectivity Index
[23] = system: Salmonella typhimurium; assay: Mutagenicity in Salmonella typhimurium TA100 assessed as increase in revertant colonies at 0.625 mg/ml in absence of Sprague-Dawley rat liver S9 fraction by Ames test relative to basal level; format: toxicity; conditions: salmonella enterica subsp. enterica serovar typhimurium; outline: as §1
[24] = system: Pseudomonas aeruginosa; assay: Antibacterial activity against Pseudomonas aeruginosa ATCC 27853 incubated after 24 hrs by resazurin dye based broth microdilution assay; format: functional; conditions: ATCC 27853, 24 h
[25] = system: Salmonella typhimurium; assay: Mutagenicity in Salmonella typhimurium TA98 assessed as increase in revertant colonies at 0.156 mg/ml in absence of Sprague-Dawley rat liver S9 fraction by Ames test relative to basal level; format: toxicity; conditions: salmonella enterica subsp. enterica serovar typhimurium; outline: as §1
[26] = system: Salmonella typhimurium; assay: Mutagenicity in Salmonella typhimurium TA100 assessed as increase in revertant colonies at 0.156 mg/ml in presence of Sprague-Dawley rat liver S9 fraction by Ames test relative to basal level; format: toxicity; conditions: salmonella enterica subsp. enterica serovar typhimurium; outline: as §1
[27] = system: Salmonella typhimurium; assay: Mutagenicity in Salmonella typhimurium TA100 assessed as increase in revertant colonies at 5 mg/ml in absence of Sprague-Dawley rat liver S9 fraction by Ames test relative to basal level; format: toxicity; conditions: salmonella enterica subsp. enterica serovar typhimurium; outline: as §1
[28] = system: Salmonella typhimurium; assay: Mutagenicity in Salmonella typhimurium TA98 assessed as increase in revertant colonies at 0.3125 mg/ml in absence of Sprague-Dawley rat liver S9 fraction by Ames test relative to basal level; format: toxicity; conditions: salmonella enterica subsp. enterica serovar typhimurium; outline: as §1
[29] = system: Salmonella typhimurium; assay: Mutagenicity in Salmonella typhimurium TA98 assessed as increase in revertant colonies at 0.625 mg/ml in absence of Sprague-Dawley rat liver S9 fraction by Ames test relative to basal level; format: toxicity; conditions: salmonella enterica subsp. enterica serovar typhimurium; outline: as §1
[30] = Selectivity index, ratio of IC50 for mouse NIH/3T3 cells to MIC90 for Listeria monocytogenes ATCC 7644; format: toxicity; conditions: read-out: Selectivity Index
[31] = system: Enterococcus faecalis; assay: Antibacterial activity against Enterococcus faecalis ATCC 29212 incubated after 24 hrs by resazurin dye based broth microdilution assay; format: functional; conditions: ATCC 29212, 24 h
[32] = system: Salmonella typhimurium; assay: Mutagenicity in Salmonella typhimurium TA100 assessed as increase in revertant colonies at 5 mg/ml in presence of Sprague-Dawley rat liver S9 fraction by Ames test relative to basal level; format: toxicity; conditions: salmonella enterica subsp. enterica serovar typhimurium; outline: as §1
[33] = system: Salmonella typhimurium; assay: Mutagenicity in Salmonella typhimurium TA98 assessed as increase in revertant colonies at 1.25 mg/ml in absence of Sprague-Dawley rat liver S9 fraction by Ames test relative to basal level; format: toxicity; conditions: salmonella enterica subsp. enterica serovar typhimurium; outline: as §1
[34] = system: NIH3T3; assay: Cytotoxicity against mouse NIH/3T3 cells assessed as reduction in cell proliferation after 24 hrs by MTT assay; format: cell-based; conditions: NIH3T3, 24 h
[35] = system: Salmonella typhimurium; assay: Mutagenicity in Salmonella typhimurium TA100 assessed as increase in revertant colonies at 0.156 mg/ml in absence of Sprague-Dawley rat liver S9 fraction by Ames test relative to basal level; format: toxicity; conditions: salmonella enterica subsp. enterica serovar typhimurium; outline: as §1
[36] = system: Salmonella typhimurium; assay: Mutagenicity in Salmonella typhimurium TA98 assessed as increase in revertant colonies at 0.156 mg/ml in presence of Sprague-Dawley rat liver S9 fraction by Ames test relative to basal level; format: toxicity; conditions: salmonella enterica subsp. enterica serovar typhimurium; outline: as §1
[37] = system: Salmonella typhimurium; assay: Mutagenicity in Salmonella typhimurium TA100 assessed as increase in revertant colonies at 0.3125 mg/ml in presence of Sprague-Dawley rat liver S9 fraction by Ames test relative to basal level; format: toxicity; conditions: salmonella enterica subsp. enterica serovar typhimurium; outline: as §1
[38] = system: Salmonella typhimurium; assay: Mutagenicity in Salmonella typhimurium TA98 assessed as increase in revertant colonies at 5 mg/ml in presence of Sprague-Dawley rat liver S9 fraction by Ames test relative to basal level; format: toxicity; conditions: salmonella enterica subsp. enterica serovar typhimurium; outline: as §1

MIC90 [1]: 3.9 µg/mL (≈ 7.97 µM)
MIC90 [9]: 7.8 µg/mL (≈ 15.9 µM)
MIC90 [10]: 1.95 µg/mL (≈ 3.98 µM)
MIC90 [11]: 1.95 µg/mL (≈ 3.98 µM)
MIC90 [13]: 7.8 µg/mL (≈ 15.9 µM)
MIC90 [17]: 1.95 µg/mL (≈ 3.98 µM)
inhibition [21]: Dose-dependent effect
MIC90 [24]: 7.8 µg/mL (≈ 15.9 µM)
MIC90 [31]: 3.9 µg/mL (≈ 7.97 µM)
Compound: CN(C)CCCN1CCN(c2nc3c(cc2F)c(=O)c(C(=O)O)cn3-c2ccc(F)cc2F)CC1
fold change (FC) [2]: 0.11
fold change (FC) [3]: 0
fold change (FC) [4]: 0
fold change (FC) [5]: 0
fold change (FC) [6]: 0
fold change (FC) [7]: 0
fold change (FC) [8]: 0
fold change (FC) [12]: 0
fold change (FC) [14]: 0
fold change (FC) [15]: 0
Activity [16]: Active
fold change (FC) [18]: 0
fold change (FC) [19]: 0
selectivity ratio [20]: 54
selectivity ratio [22]: 54
fold change (FC) [23]: 0
fold change (FC) [25]: 0
fold change (FC) [26]: 0
fold change (FC) [27]: 0
fold change (FC) [28]: 0
fold change (FC) [29]: 0
selectivity ratio [30]: 54
fold change (FC) [32]: 0
fold change (FC) [33]: 0
IC50 [34]: 440 µg/mL (≈ 899 µM)
fold change (FC) [35]: 0
fold change (FC) [36]: 0
fold change (FC) [37]: 0
fold change (FC) [38]: 0
